From paper PMC8911528 (Organic & biomolecular chemistry, 2021)

Assays:
[1] = target: T1, SF3B subunit of the spliceosome (Homo sapiens, UniProt O75533+Q7RTV0); experiment: In vitro splicing assay; type: biochemical; settings: for reduction in splicing inhibitory potency compared to herboxidiene: relative to herboxidiene
Summary of the method: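 Radiolabeled RNA splicing substrate incubated in human cell nuclear extract with a dose range of test compound or DMSO control. RNA resolved by denaturing PAGE and bands quantified by phosphorimaging. Splicing efficiency is mRNA over total substrate RNA, normalised to DMSO. IC50 (half-maximal reduction of splicing versus DMSO) is from nonlinear regression, [inhibitor] vs normalised response, on three independent measurements, with 95% confidence intervals.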

human cells = settings: cited from earlier work
[2] = target: T1, SF3B subunit of the spliceosome; settings: cited from earlier work
WI-38 = settings: human normal fibroblast cell line WI-38; cited from earlier work

CO[C@H]([C@@H](C)[C@H]1O[C@]1(C)C[C@H](C)/C=C/C=C(\C)[C@H]1O[C@@H](CC(=O)O)CC[C@H]1C)[C@@H](C)O [Compound 13, 2-((2R,5R,6S)-6-((S,2E,4E)-7-((2R,3R)-3-((2R,3R,4R)-4-hydroxy-3-methoxypentan-2-yl)-2-methyloxiran-2-yl)-6-methylhepta-2,4-dien-2-yl)-5-methyltetrahydro-2H-pyran-2-yl)acetic acid]
IC50 [1]: 2500 nM
reduction in splicing inhibitory potency compared to herboxidiene [1]: about 6 fold

CO[C@H]([C@@H](C)[C@H]1O[C@]1(C)C[C@H](C)/C=C/C=C(\C)[C@H]1O[C@@H](CC(=O)O)CCC12CC2)[C@@H](C)O [Compound 14, 2-((4S,6R)-4-((S,2E,4E)-7-((2R,3R)-3-((2R,3R,4R)-4-hydroxy-3-methoxypentan-2-yl)-2-methyloxiran-2-yl)-6-methylhepta-2,4-dien-2-yl)-5-oxaspiro[2.5]octan-6-yl)acetic acid]
IC50 [1]: 5200 nM
loss of splicing inhibitory activity compared to gem-dimethyl derivative ([1]; relative to gem-dimethyl derivative 15): 5 fold

C6 desmethyl herboxidiene [Compound 8]
anticancer activity in human cells (human cells): slightly lower
splicing inhibitory activity [2]: slightly lower splicing inhibitory activity

CO[C@H]([C@@H](C)[C@H]1O[C@]1(C)C[C@H](C)/C=C/C=C(\C)[C@H]1O[C@@H](CC(=O)O)CC[C@@H]1C)[C@@H](C)O [herboxidiene]
cell cycle arrest (WI-38): induces both G1 and G2/M cell cycle arrest

C=C1CC[C@H](CC(=O)O)O[C@@H]1/C(C)=C/C=C/[C@@H](C)C[C@@]1(C)O[C@@H]1[C@H](C)[C@@H](OC)[C@@H](C)O [Compound 12, 2-((2R,6S)-6-((S,2E,4E)-7-((2R,3R)-3-((2R,3R,4R)-4-hydroxy-3-methoxypentan-2-yl)-2-methyloxiran-2-yl)-6-methylhepta-2,4-dien-2-yl)-5-methylenetetrahydro-2H-pyran-2-yl)acetic acid]
IC50 [1]: 400 nM

CO[C@H]([C@@H](C)[C@H]1O[C@]1(C)C[C@H](C)/C=C/C=C(\C)[C@H]1O[C@@H](CC(=O)O)CCC1(C)C)[C@@H](C)O [Compound 15, 2-((2R,6S)-6-((S,2E,4E)-7-((2R,3R)-3-((2R,3R,4R)-4-hydroxy-3-methoxypentan-2-yl)-2-methyloxiran-2-yl)-6-methylhepta-2,4-dien-2-yl)-5,5-dimethyltetrahydro-2H-pyran-2-yl)acetic acid]
reduction in splicing inhibitory potency compared to herboxidiene [1]: 3 fold

5(R)-hydroxy herboxidiene [Compound 6]
splicing inhibition relative to herboxidiene [2]: slightly lower splicing inhibition than herboxidiene
